Assay results: ChEMBL document CHEMBL1667725, “Tuberatolides, potent FXR antagonists from the Korean marine tunicate Botryllus tuberatus” (J Nat Prod, 2011)
Activity calls are given as the source filed them. No cut-off for these calls is given here.

What was measured:
[1] = biological target: T1, Retinoic acid receptor alpha (Homo sapiens) (UniProt P10276); experiment: Effect on human Gal4-fused RAR alpha at 10 uM by luciferase reporter gene assay
T1 sequence (whole entry): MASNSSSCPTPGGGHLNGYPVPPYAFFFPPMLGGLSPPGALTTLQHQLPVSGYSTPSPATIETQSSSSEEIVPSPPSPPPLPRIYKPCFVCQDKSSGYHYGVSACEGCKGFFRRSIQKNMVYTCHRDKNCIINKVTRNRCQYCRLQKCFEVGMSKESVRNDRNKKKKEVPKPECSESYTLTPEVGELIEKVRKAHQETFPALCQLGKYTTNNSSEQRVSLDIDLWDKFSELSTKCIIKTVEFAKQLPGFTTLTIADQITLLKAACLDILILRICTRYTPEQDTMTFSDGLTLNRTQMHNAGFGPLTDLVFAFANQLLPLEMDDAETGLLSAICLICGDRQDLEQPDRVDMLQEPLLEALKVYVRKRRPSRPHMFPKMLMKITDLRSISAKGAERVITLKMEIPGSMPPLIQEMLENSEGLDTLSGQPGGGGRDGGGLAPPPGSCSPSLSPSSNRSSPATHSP

[2] = biological target: T2, Estrogen receptor (Homo sapiens) (UniProt P03372); experiment: Effect on human Gal4-fused ERalpha at 10 uM by luciferase reporter gene assay
T2 sequence (whole entry): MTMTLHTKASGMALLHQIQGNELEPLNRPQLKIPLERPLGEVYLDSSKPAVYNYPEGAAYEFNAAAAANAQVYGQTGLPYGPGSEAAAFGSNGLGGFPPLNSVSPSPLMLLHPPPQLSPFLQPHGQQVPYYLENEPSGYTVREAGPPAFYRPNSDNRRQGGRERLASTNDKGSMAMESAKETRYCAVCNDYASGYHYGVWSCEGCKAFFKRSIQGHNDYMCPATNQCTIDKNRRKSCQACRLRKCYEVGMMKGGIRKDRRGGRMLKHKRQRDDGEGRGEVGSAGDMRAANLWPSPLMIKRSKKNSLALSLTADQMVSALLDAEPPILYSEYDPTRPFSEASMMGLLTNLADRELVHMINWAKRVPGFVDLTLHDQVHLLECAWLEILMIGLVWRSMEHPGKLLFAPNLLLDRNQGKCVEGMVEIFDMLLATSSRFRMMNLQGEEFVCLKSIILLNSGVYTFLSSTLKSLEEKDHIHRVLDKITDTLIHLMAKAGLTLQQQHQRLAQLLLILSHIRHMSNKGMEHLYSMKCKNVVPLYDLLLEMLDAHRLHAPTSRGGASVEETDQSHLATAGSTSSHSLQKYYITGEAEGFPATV

[3] = biological target: T3, Progesterone receptor (Homo sapiens) (UniProt P06401); experiment: Effect on human Gal4-fused PR at 10 uM by luciferase reporter gene assay
T3 sequence (whole entry): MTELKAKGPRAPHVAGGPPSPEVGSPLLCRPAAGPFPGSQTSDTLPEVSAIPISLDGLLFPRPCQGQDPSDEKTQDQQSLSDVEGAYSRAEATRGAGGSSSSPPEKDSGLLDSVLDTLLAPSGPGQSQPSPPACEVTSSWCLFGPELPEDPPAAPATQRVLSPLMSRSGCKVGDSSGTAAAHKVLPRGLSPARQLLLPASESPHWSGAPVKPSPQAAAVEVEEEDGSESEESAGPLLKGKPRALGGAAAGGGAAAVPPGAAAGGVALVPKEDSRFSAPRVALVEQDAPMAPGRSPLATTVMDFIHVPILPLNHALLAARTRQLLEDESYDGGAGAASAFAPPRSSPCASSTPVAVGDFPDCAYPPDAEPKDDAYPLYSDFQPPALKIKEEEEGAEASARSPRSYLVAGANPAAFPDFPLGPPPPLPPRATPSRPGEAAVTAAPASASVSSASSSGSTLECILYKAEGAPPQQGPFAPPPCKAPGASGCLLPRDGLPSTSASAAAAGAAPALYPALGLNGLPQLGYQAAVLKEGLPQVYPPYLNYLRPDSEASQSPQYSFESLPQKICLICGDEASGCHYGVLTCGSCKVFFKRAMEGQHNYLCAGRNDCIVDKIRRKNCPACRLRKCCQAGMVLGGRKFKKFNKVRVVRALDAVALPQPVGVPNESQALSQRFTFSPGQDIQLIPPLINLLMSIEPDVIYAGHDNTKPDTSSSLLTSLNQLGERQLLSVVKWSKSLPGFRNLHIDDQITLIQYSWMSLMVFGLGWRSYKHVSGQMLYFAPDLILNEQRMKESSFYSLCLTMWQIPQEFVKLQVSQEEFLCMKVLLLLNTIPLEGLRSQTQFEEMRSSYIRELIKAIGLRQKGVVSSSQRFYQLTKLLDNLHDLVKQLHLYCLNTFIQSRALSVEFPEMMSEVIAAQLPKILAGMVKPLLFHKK

[4] = biological target: T4, Bile acid receptor (Homo sapiens) (UniProt Q96RI1); experiment: Binding affinity to human FXR ligand binding domain cell free system assessed as release of co-activator peptide SRC-1 after 1 hr by surface plasmon resonance method
T4 sequence (whole entry): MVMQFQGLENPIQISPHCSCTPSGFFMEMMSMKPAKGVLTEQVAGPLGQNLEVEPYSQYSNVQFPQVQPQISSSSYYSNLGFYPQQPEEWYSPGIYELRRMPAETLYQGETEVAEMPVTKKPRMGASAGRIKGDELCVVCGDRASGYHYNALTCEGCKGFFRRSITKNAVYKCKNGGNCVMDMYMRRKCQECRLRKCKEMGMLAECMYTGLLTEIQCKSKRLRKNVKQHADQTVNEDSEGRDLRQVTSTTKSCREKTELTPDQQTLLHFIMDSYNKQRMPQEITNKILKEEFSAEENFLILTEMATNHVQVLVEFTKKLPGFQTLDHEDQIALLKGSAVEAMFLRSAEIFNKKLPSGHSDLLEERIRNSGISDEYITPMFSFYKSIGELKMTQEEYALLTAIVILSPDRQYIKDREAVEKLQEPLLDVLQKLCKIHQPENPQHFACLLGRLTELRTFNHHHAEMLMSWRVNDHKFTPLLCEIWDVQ
How it was run: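 BIAcore SPR: hFXR LBD (4 µM) preincubated 1 h with compound plus 50 µM CDCA, then injected over a sensor chip bearing immobilized SRC-1 co-activator peptide; co-activator peptide binding to the LBD monitored.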

Bile acid receptor = biological target: T5, Bile acid receptor (Homo sapiens, UniProt Q96RI1); experiment: Antagonist activity at human FXR expressed in CV-1 cells assessed as inhibition of CDCA-induced transactivation after 24 hrs by luciferase reporter gene assay; type: functional, cell-based
T5 sequence (Q96RI1 whole entry): T4 sequence (whole entry)
How it was run: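 CV-1 cells in DMEM with 10% resin-charcoal-stripped FBS, 24 h at 37 °C, 5% CO2, then transiently co-transfected with pCMX-hFXR, CMXβ-GAL and Tk(EcRE)6-LUC. After 24 h, compounds were co-treated with 50 µM CDCA; harvest at 24 h. Luciferase normalized to β-galactosidase. Transfections in triplicate; experiments repeated more than three times.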

| SMILES | Activity [1] | Activity [2] | Activity [3] | Activity [4] | IC50 (Bile acid receptor) |
| --- | --- | --- | --- | --- | --- |
| CC(C)=CCCC1=C[C@@H](C/C(C)=C/CC[C@]2(C)C=Cc3cc(O)cc(C)c3O2)OC1=O [2'-EPI-TUBERATOLIDE B] | inactive | inactive | inactive | Active | 2.5 µM |
| CC(C)=CCC/C(=C/CC/C(C)=C/CC[C@@]1(C)C=Cc2cc(O)cc(C)c2O1)C(=O)O [(S)-SARGACHROMENOL] | inactive | inactive | inactive | Active | 17 µM |
| CC(C)=CCCC1=C[C@@H](C/C(C)=C/CC[C@@]2(C)C=Cc3cc(O)cc(C)c3O2)OC1=O [TUBERATOLIDE B] | inactive | inactive | inactive | Active | 1.5 µM |
| CC(C)=CCCC1=C[C@@H](C/C(C)=C/CC/C(C)=C/CC2=CC(=O)C=C(C)C2=O)OC1=O [YEZOQUINOLIDE] | inactive | inactive | inactive | Active | 5.9 µM |
| CC(C)=CCC/C(=C/CC/C(C)=C/CC[C@]1(C)C=Cc2cc(O)cc(C)c2O1)C(=O)O [(R)-SARGACHROMENOL] | inactive | inactive | inactive | Active | 9 µM |
| CC(=O)CC/C=C(\C)C[C@@H]1C=C(CCC=C(C)C)C(=O)O1 [TUBERATOLIDE A] | inactive | inactive | inactive | Active | 3.9 µM |
